The test system of data set [1] is MCF7. The experiment in a line: Cytotoxicity against human MCF7 cells assessed as cell growth after 2 days by sulforhodamine B assay. In kind it is functional. The following applies: MCF7, 48 h. Put shortly:
(§1)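 NCI cell lines were run by the Monks method: cells were plated with compounds from DMSO stocks and incubated 2 days at 37 °C in 5% CO2, in duplicate. Cells were fixed with cold TCA, stained with 0.4% SRB, and the bound dye was solubilized in 10 mM tris-base and read at 515 nm. The zero-day control was subtracted, and GI50 was taken from the curves.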
In general terms: The SRB assay estimates cell density from bound dye.

The test system of data set [2] is Nannizzia gypsea. The experiment in a line: Antifungal activity against Microsporum gypseum C 115 2000. In kind it is functional. Put shortly:
(§2)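 Dermatophytes tested by CLSI M38-A2 microdilution in MOPS-buffered RPMI-1640 at pH 7.0. Inoculum 1-5 × 10^3 CFU/mL; compounds 250 to 0.24 µg/ml in twofold steps, final DMSO <1%. Incubated at 28 °C in a moist, dark chamber and read according to control growth. MIC is the lowest concentration with complete inhibition. MFC is the lowest concentration with no growth after duplicate subculture on SDA.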

The subject of data set [3] is Cryptococcus neoformans. The experiment in a line: Antifungal activity against Cryptococcus neoformans ATCC 32264. It is filed as functional. Put shortly:
(§3)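 CLSI M27-A3 broth microdilution in RPMI-1640 buffered to pH 7.0 with MOPS. Inoculum 1-5 × 10^3 CFU/mL. Compound twofold dilutions from 250 to 0.24 µg/ml, final DMSO <1%. Incubated at 35 °C in a moist, dark chamber and read at 48 h. MIC is the lowest concentration giving total growth inhibition. For MFC, 5 µL from clear wells was plated in duplicate on SDA; MFC is the lowest concentration with no growth.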

Data set [4] in a line: Cytotoxicity against human erythrocytes assessed as hemolysis by spectrometric analysis. In kind it is cell-based, Erythrocyte. The method, boiled down: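 Human heparinized red blood cells were washed in PBS at pH 7.0 and suspended at 4% in sterile 5% glucose. Compounds from DMSO stocks were diluted in 5% glucose to final concentrations of 250 to 0.24 µg/ml and incubated with the cells at 37 °C. Released hemoglobin was read at 540 nm. HC50 is the concentration giving 50% lysis relative to the drug-free value.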

Data set [5] concerns SF-268. The experiment in a line: Cytotoxicity against human SF268 cells assessed as cell growth after 2 days by sulforhodamine B assay. Particulars: SF-268, 48 h. In kind it is functional. Put shortly:
as §1

Data set [6] relates to Trichophyton rubrum. The experiment in a line: Antifungal activity against Trichophyton rubrum C 113 2000. In kind it is functional. The method, boiled down:
as §2

Data set [7] relates to Candida tropicalis. The experiment in a line: Antifungal activity against Candida tropicalis C 131 2000. It is filed as functional. The method, boiled down: as §3
In data set [8] the test system is Candida albicans. The experiment in a line: Antifungal activity against Candida albicans ATCC 10213. In kind it is functional. Put shortly:
as §3

Data set [9] has as its system Trichophyton mentagrophytes. The experiment in a line: Antifungal activity against Trichophyton mentagrophytes ATCC 9972. In kind it is functional. The method, boiled down:
as §2

Data set [10] deals with Aspergillus flavus. The experiment in a line: Antifungal activity against Aspergillus flavus ATCC 9170. In kind it is functional. Put shortly:
(§4)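 Broth microdilution per CLSI M38-A2 in RPMI-1640 with MOPS at pH 7.0. Inoculum 1-5 × 10^3 CFU/mL, with twofold compound dilutions spanning 250-0.24 µg/ml (final DMSO <1%). Plates incubated at 35 °C, moist and dark, and read when the control fungus had grown. MIC is total growth inhibition. MFC comes from subculturing clear wells in duplicate onto SDA.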

Data set [11] deals with Aspergillus fumigatus. The experiment in a line: Antifungal activity against Aspergillus fumigatus ATCC 26934. In kind it is functional. The method, boiled down: as §4
For data set [12], the system named is NCI-H460. The experiment in a line: Cytotoxicity against human H460 cells assessed as cell growth after 2 days by sulforhodamine B assay. Particulars: NCI-H460, 48 h. In kind it is functional. The method, boiled down:
as §1

Data set [13] deals with Saccharomyces cerevisiae. The experiment in a line: Antifungal activity against Saccharomyces cerevisiae ATCC 9763. It is filed as functional. Put shortly: as §3
Data set [14] has as its system Aspergillus niger. The experiment in a line: Antifungal activity against Aspergillus niger ATCC 9029. It is filed as functional. Put shortly: as §4

In brackets after ≈: the same amount, converted by molar mass. Where only a bound is given, the exact number is not on record here.

Broadly, the GI50 is the concentration at which growth is held to half of that of the control. What is called MFC is the smallest concentration meeting the test's criterion for killing the fungus. Lower therefore signals more potent killing. In general, MIC refers to the smallest concentration in the dilution series that meets the test's criterion for growth inhibition. A low value points to inhibition by little substance. One may read the HC50 as the concentration that lyses half of the red blood cells. On to `CC1=CC(=O)N(Cc2ccccc2)C1=O`, for which the GI50 in data set [1], in data set [5] and in data set [12] was above 10 µg/mL throughout. In addition, the MFC in [2] was determined as 7.81 µg/mL (≈ 38.8 µM); in [3], 31.2 µg/mL (≈ 155 µM); in [6], 7.81 µg/mL (≈ 38.8 µM); in data set [7] it was 250 µg/mL (≈ 1240 µM); in [8] it was 125 µg/mL (≈ 621 µM); in [9], 31.2 µg/mL (≈ 155 µM). Besides, the MFC in [10] stood at 125 µg/mL (≈ 621 µM); in data set [11], 62.5 µg/mL (≈ 311 µM); in data set [13] it was 62.5 µg/mL (≈ 311 µM); in data set [14], 125 µg/mL (≈ 621 µM). Besides, the MIC in data set [2] was 3.9 µg/mL (≈ 19.4 µM); in [3] it was 15.6 µg/mL (≈ 77.7 µM); in data set [6] it was 3.9 µg/mL (≈ 19.4 µM); in data set [7] it was 125 µg/mL (≈ 621 µM); in data set [8], 62.5 µg/mL (≈ 311 µM); in data set [9] it was 31.2 µg/mL (≈ 155 µM). The MIC in data set [10] is 62.5 µg/mL (≈ 311 µM); in [11] it was 31.2 µg/mL (≈ 155 µM); in data set [13], 31.2 µg/mL (≈ 155 µM); in [14], 62.5 µg/mL (≈ 311 µM). In addition, in data set [4], the HC50 was above 250 µg/mL.

As for `CC1=CC(=O)N(CCc2ccccc2)C1=O`, the GI50 in data set [1], in data set [5] and in data set [12] was above 10 µg/mL in each case. Also, the MFC was 7.81 µg/mL (≈ 36.3 µM) in [2]; 62.5 µg/mL (≈ 290 µM) in [3]; 15.6 µg/mL (≈ 72.6 µM) in data set [6]; 250 µg/mL (≈ 1160 µM) in data set [7]; 125 µg/mL (≈ 581 µM) in [8]; 62.5 µg/mL (≈ 290 µM) in data set [9]. Also, the MFC in data set [10] is 250 µg/mL (≈ 1160 µM); in data set [11] it was 31.2 µg/mL (≈ 145 µM); in data set [13], 62.5 µg/mL (≈ 290 µM); in data set [14], 250 µg/mL (≈ 1160 µM). The MIC in data set [2] came to 3.9 µg/mL (≈ 18.1 µM); in [3] it was 31.2 µg/mL (≈ 145 µM); in data set [6], 7.81 µg/mL (≈ 36.3 µM); in [7] it was 125 µg/mL (≈ 581 µM); in data set [8], 62.5 µg/mL (≈ 290 µM); in data set [9], 31.2 µg/mL (≈ 145 µM). The MIC turned out to be 62.5 µg/mL (≈ 290 µM) in [10], 31.2 µg/mL (≈ 145 µM) in [11], 31.2 µg/mL (≈ 145 µM) in [13] and 62.5 µg/mL (≈ 290 µM) in data set [14]. Moreover, the HC50 in data set [4] is above 250 µg/mL.

`CC1=CC(=O)N(CCCc2ccccc2)C1=O`: the GI50 in data set [1], in data set [5] and in [12] was above 10 µg/mL each time. For the same compound, the MFC in data set [2] worked out at 7.81 µg/mL (≈ 34.1 µM); in data set [3], 31.2 µg/mL (≈ 136 µM); in [6] it was 3.9 µg/mL (≈ 17 µM); in data set [7], 125 µg/mL (≈ 545 µM); in data set [8] it was 125 µg/mL (≈ 545 µM); in data set [9], 31.2 µg/mL (≈ 136 µM). In addition, the MFC is 31.2 µg/mL (≈ 136 µM) in data set [10], 31.2 µg/mL (≈ 136 µM) in [11], 62.5 µg/mL (≈ 273 µM) in [13] and 31.2 µg/mL (≈ 136 µM) in data set [14]. Also, the MIC in data set [2] came to 3.9 µg/mL (≈ 17 µM); in [3] it was 15.6 µg/mL (≈ 68.2 µM); in [6], 1.95 µg/mL (≈ 8.5 µM); in [7] it was 125 µg/mL (≈ 545 µM); in data set [8], 62.5 µg/mL (≈ 273 µM); in data set [9], 15.6 µg/mL (≈ 68.2 µM). The MIC in data set [10] was 31.2 µg/mL (≈ 136 µM); in data set [11], 15.6 µg/mL (≈ 68.2 µM); in data set [13], 15.6 µg/mL (≈ 68.2 µM); in data set [14], 31.2 µg/mL (≈ 136 µM). The HC50 in data set [4] was above 250 µg/mL.

`CC1=CC(=O)N(CCCCc2ccccc2)C1=O`: the GI50 in data set [1], in [5] and in data set [12] was above 10 µg/mL throughout. Further, the MFC in data set [2] turned out to be 15.6 µg/mL (≈ 64.2 µM); in data set [3], 62.5 µg/mL (≈ 257 µM); in data set [6] it was 15.6 µg/mL (≈ 64.2 µM); in data set [7] it was 125 µg/mL (≈ 514 µM); in [8], 125 µg/mL (≈ 514 µM); in [9], 31.2 µg/mL (≈ 128 µM). The MFC amounted to 125 µg/mL (≈ 514 µM) in data set [10], 62.5 µg/mL (≈ 257 µM) in data set [11], 62.5 µg/mL (≈ 257 µM) in data set [13] and 125 µg/mL (≈ 514 µM) in [14]. Also, the MIC in [2] is 3.9 µg/mL (≈ 16 µM); in [3] it was 31.2 µg/mL (≈ 128 µM); in data set [6] it was 3.9 µg/mL (≈ 16 µM); in data set [7], 62.5 µg/mL (≈ 257 µM); in data set [8] it was 62.5 µg/mL (≈ 257 µM); in data set [9] it was 31.2 µg/mL (≈ 128 µM). Further, the MIC amounted to 62.5 µg/mL (≈ 257 µM) in [10], 31.2 µg/mL (≈ 128 µM) in data set [11], 31.2 µg/mL (≈ 128 µM) in data set [13] and 62.5 µg/mL (≈ 257 µM) in data set [14]. Further, in data set [4], the HC50 was above 250 µg/mL.

The record behind these values is ChEMBL document CHEMBL1772954, “Antifungal, cytotoxic and SAR studies of a series of N-alkyl, N-aryl and N-alkylphenyl-1,4-pyrrolediones and related compounds” (Bioorg Med Chem, 2011).
